{"source": "ChEMBL document CHEMBL4024790", "about": "(J Med Chem, 2018)", "key": {"[1]": {"experiment": "1-octanol/phosphate buffer solution partition coefficient, log D of the compound at pH 7.4 after 1 hr by LC-MS/MS method", "assay_type": "physicochemical"}, "[2]": {"experiment": "Volume of distribution at steady state in Wistar Han rat at 1 mg/kg, iv by LC-MS/MS analysis", "assay_type": "ADME, organism-based", "settings": "in vivo, read-out: Vdss; call rule not given here", "method_in_brief": "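Male Wistar-Han rats got a single IV dose as a solution in 20% (w/v) sulfobutyl ether β-cyclodextrin with hydrochloric acid, at 1 mL/kg. Blood was drawn into K2EDTA via carotid artery cannula at set times from 2 min to 24 h. Plasma was protein-precipitated with acetonitrile plus internal standard and quantified by LC-MS/MS with positive electrospray, standard curve 0.61 to 625 ng/mL.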"}, "Rattus norvegicus [3]": {"test_system": "Rattus norvegicus", "experiment": "Cardiotoxicity in rat at 5 to 250 mg/kg/day, po up to 15 days by microscopic method", "assay_type": "toxicity, organism-based", "settings": "in vivo, 360 h", "method_in_brief": "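Exploratory rat toxicity study, oral dosing at 5, 50 and 250 mg/kg/day for up to 15 days, with microscopic examination of heart and vasculature and measurement of plasma and brain exposure.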"}, "[4]": {"experiment": "Apparent intrinsic clearance in human liver microsomes", "assay_type": "ADME, microsome", "settings": "read-out: CLH(app)"}, "Rattus norvegicus [5]": {"species": "Rattus norvegicus"}, "Mus musculus": {"species": "Mus musculus", "experiment": "Increase in cGMP level in CD-1 mouse brain cortex assessed per nM of unbound brain concentration by immunoassay", "assay_type": "functional", "method_in_brief": "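CD-1 mice dosed SC (solution in 20% SBE-β-CD with 2 molar equivalents 1N HCl, 1 mL/kg); euthanized by focused microwave irradiation of brain; cortex, striatum, hippocampus homogenized in 0.5 N HCl, centrifuged; cyclic nucleotides in supernatant by enzyme immunoassay. Unbound brain exposure from satellite animals; dose-response and time-course data combined with linear model; one-way ANOVA with Fisher's PLSD.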"}, "Cytochrome P450 2C19": {"molecular_target": "Cytochrome P450 2C19 (Homo sapiens, UniProt P33261)", "sequence (P33261 whole entry)": "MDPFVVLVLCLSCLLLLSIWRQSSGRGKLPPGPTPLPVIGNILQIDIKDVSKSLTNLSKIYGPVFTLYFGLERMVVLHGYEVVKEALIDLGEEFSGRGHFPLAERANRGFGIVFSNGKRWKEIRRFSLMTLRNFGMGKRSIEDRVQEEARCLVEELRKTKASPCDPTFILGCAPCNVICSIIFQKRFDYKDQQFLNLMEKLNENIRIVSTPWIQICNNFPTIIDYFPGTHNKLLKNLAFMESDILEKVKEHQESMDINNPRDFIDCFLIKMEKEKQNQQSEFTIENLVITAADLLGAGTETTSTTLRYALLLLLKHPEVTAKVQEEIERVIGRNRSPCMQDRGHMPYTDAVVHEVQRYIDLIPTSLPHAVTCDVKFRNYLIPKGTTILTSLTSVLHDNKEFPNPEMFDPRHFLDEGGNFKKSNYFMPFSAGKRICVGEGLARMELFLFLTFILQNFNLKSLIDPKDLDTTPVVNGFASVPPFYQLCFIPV", "experiment": "Time-dependant inhibition of recombinant human CYP2C19", "assay_type": "ADME", "settings": "recombinant enzyme"}, "[6]": {"experiment": "Drug metabolism in rat hepatocytes assessed as 3-(7-methyl-5-(1-methyl-5-(5-(trifluoromethyl)pyridin-2-yl)-1H-pyrazol-4-yl)imidazo[1,5-f][1,2,4]triazin-4-ylamino)propanoic acid formation at 1 to 50 uM after 1 hr by LC-MS/MS analysis", "assay_type": "ADME, cell-based, Hepatocyte", "method_in_brief": "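Rat, dog or human liver microsomes or hepatocytes (P450 0.35–0.5 µM final) incubated with compound at 1, 10 or 50 µM in 100 mM phosphate buffer with 1 mM NADP regenerating system, 37°C for 1 h; quenched with 4 volumes acetonitrile, centrifuged, supernatant evaporated, reconstituted in 5% aqueous acetonitrile and analysed by reversed-phase LC.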"}, "[7]": {"experiment": "Terminal half life in Wistar Han rat at 5 mg/kg, po administered via gavage by LC-MS/MS analysis", "assay_type": "ADME, organism-based", "settings": "in vivo, read-out: beta t1/2 (converted)"}, "Cytochrome P450 2B6 [8]": {"molecular_target": "T1, Cytochrome P450 2B6 (Homo sapiens, UniProt P20813)", "T1 sequence (P20813 whole entry)": "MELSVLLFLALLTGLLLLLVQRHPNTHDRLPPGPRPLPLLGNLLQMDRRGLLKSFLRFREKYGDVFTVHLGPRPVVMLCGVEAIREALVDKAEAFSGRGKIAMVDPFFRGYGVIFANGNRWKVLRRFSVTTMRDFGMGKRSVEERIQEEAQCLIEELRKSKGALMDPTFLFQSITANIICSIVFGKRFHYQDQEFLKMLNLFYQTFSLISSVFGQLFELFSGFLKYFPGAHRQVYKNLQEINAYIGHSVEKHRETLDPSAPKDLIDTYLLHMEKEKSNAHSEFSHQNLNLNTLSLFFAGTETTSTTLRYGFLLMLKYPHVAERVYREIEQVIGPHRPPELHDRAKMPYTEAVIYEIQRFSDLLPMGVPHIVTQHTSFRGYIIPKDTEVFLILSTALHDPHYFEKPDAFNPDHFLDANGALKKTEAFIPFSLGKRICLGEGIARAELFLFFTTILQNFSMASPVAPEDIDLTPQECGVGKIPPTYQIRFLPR", "experiment": "Time-dependant inhibition of recombinant human CYP2B6", "assay_type": "ADME", "settings": "recombinant enzyme"}, "[9]": {"experiment": "Plasma clearance in beagle dog at 0.3 mg/kg, iv by LC-MS/MS analysis", "assay_type": "ADME, organism-based, Canis lupus familiaris", "method_in_brief": "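Single iv dose to male Wistar-Han rats (1 mg/kg) or dogs (0.3 mg/kg), given as a solution in 20% (w/v) SBECD with HCl. Dose volume 1 mL/kg in rats and 0.4 mL/kg in dogs. Blood taken by carotid artery cannula from 2 min to 24 h into K2EDTA (rat) or K3EDTA (dog) tubes. Plasma analysed by LC-MS/MS with positive electrospray after acetonitrile precipitation with internal standard.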"}, "Cytochrome P450 2C9": {"molecular_target": "Cytochrome P450 2C9 (Homo sapiens, UniProt P11712)", "sequence (P11712 whole entry)": "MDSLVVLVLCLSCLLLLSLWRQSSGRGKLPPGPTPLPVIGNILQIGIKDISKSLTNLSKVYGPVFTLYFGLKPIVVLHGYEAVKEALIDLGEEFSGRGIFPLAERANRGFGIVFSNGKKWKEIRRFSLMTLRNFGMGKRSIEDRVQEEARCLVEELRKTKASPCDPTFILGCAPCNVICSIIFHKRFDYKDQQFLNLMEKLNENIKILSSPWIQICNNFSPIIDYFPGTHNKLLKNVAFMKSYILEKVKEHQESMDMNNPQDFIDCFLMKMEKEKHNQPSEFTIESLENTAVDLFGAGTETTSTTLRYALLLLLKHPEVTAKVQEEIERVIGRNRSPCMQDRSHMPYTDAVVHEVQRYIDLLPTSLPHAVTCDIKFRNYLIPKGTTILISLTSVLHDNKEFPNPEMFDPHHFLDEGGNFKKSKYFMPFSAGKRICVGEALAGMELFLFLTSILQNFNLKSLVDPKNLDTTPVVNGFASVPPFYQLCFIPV", "experiment": "Inhibition of recombinant human CYP2C9", "assay_type": "ADME", "settings": "recombinant enzyme"}, "Cytochrome P450 2B6 [10]": {"molecular_target": "T1, Cytochrome P450 2B6", "experiment": "Inhibition of recombinant human CYP2B6", "assay_type": "ADME", "settings": "recombinant enzyme"}, "[11]": {"experiment": "Oral bioavailability in Wistar Han rat at 5 mg/kg administered via gavage by LC-MS/MS analysis", "assay_type": "ADME, organism-based", "settings": "in vivo"}, "Canis familiaris [12]": {"species": "Canis familiaris", "experiment": "Toxicity in dog assessed as effect on vasculature up to 1 month by microscopic method", "set-up": "species or system Canis lupus familiaris", "settings": "in vivo"}, "Canis familiaris [13]": {"species": "Canis familiaris", "experiment": "Cardiotoxicity in dog up to 1 month by microscopic method", "assay_type": "toxicity, Canis lupus familiaris"}, "[14]": {"experiment": "AUC (0 to infinity) in Wistar Han rat at 1 mg/kg, iv by LC-MS/MS analysis", "assay_type": "ADME, organism-based", "set-up": "dose 1 mg/kg, time infinity, route intravenous", "settings": "in vivo", "method_in_brief": "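Male Wistar-Han rats received a single IV dose as a solution in 20% (w/v) sulfobutylether-β-cyclodextrin with hydrochloric acid. Blood was drawn by carotid artery cannula into K2EDTA at set times from 2 min to 24 h. Plasma was acetonitrile-precipitated with internal standard and run by positive-ESI LC-MS/MS against standards of 0.61–625 ng/mL. AUC was extrapolated from time 0 to infinity.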"}, "Cytochrome P450 1A2": {"molecular_target": "T2, Cytochrome P450 1A2 (Homo sapiens, UniProt P05177)", "T2 sequence (P05177 whole entry)": "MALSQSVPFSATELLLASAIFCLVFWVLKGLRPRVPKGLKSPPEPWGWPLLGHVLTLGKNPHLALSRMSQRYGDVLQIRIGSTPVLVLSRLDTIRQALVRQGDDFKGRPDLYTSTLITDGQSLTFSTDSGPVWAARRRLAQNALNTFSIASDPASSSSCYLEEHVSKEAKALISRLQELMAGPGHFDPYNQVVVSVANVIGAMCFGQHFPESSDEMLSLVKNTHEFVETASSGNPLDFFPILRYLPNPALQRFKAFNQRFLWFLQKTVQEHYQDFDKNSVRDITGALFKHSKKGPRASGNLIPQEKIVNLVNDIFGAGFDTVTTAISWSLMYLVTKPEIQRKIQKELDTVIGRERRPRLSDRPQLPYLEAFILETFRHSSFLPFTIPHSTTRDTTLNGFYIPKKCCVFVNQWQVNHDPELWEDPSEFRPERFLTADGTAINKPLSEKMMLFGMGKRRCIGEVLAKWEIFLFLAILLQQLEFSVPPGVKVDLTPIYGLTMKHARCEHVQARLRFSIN", "experiment": "Inhibition of recombinant human CYP1A2", "assay_type": "ADME", "settings": "recombinant enzyme"}}}
{"smiles": "Cc1nc(-c2cnn(C)c2-c2ccc(C(F)(F)F)cn2)c2c(N3CCC3)ncnn12", "note": "[PF-05180999]", "values": [{"measurement": "logD at 1 h", "setting": "[1]", "result": 2.3}, {"measurement": "Vd", "setting": "[2]", "result": 3.94, "unit": "L/kg"}, {"measurement": "Activity", "setting": "Rattus norvegicus [3]", "result": "Non-Toxic"}, {"measurement": "CLint scaled", "setting": "[4]", "result": 52, "unit": "mL/min/kg"}, {"measurement": "fIC50", "setting": "Rattus norvegicus [5]", "result": 9, "unit": "nM"}, {"measurement": "Activity", "setting": "Mus musculus", "result": 0.63, "unit": "%"}, {"measurement": "TDI", "setting": "Cytochrome P450 2C19", "result": "Not Active"}, {"measurement": "Drug metabolism", "setting": "[6]", "result": "Metabolite_Detected"}, {"measurement": "half-life", "setting": "[7]", "result": 84, "unit": "min"}, {"measurement": "TDI", "setting": "Cytochrome P450 2B6 [8]", "result": "Not Active"}, {"measurement": "clearance", "setting": "[9]", "result": 12.3, "unit": "mL/min/kg"}, {"measurement": "inhibition (INH)", "setting": "Cytochrome P450 2C9", "result": "Not Active"}, {"measurement": "inhibition (INH)", "setting": "Cytochrome P450 2B6 [10]", "result": "Not Active"}, {"measurement": "bioavailability", "setting": "[11]", "result": 44, "unit": "%"}, {"measurement": "Activity", "setting": "Canis familiaris [12]", "result": "Non-Toxic"}, {"measurement": "Activity", "setting": "Canis familiaris [13]", "result": "Non-Toxic"}, {"measurement": "AUC(0-inf)", "setting": "[14]", "result": 141, "unit": "ng·h/mL"}, {"measurement": "inhibition (INH)", "setting": "Cytochrome P450 1A2", "result": "Not Active"}]}
